DSG3 Ab inh = inhibitors of pemphigus antibody binding to human desmoglein-3; P32926; DSG3-coupled beads, scFv-anti-DSG3-GFP binding, flow cytometry; stronger effect = lower value; binding (percent of control), % at 10 µM; hit rate 0.48% among 310,000;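 active = binding more than 3 SD below its plate's average and above zero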
HCV NS3 hel inh = HCV NS3 helicase inhibition; NS3 helicase DNA unwinding, Cy5 molecular beacon fluorescence; hit rate 0.56% among 290,000; inhibition, % at 10.9 µM;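 active = inhibition above the mean of all tested compounds plus 3 SD, set per campaign, cut at about 35% in these data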;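 note: 0% = DMSO wells and 100% = thioflavine S control wells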
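System: Hepatitis C virus NS3 helicase domain fragment enzyme | Reagent: Annealed dual-labelled DNA beacon duplex, ATP-started | Compound dosing: 10.9 µM single point, 0.8% DMSO | Incubation: 1 h reaction at 25 °C, ATP-initiated | Technique: Cy5 fluorescence | Evaluation: Percent inhibition from t60/t0 fluorescence ratio | Benchmarks: Low DMSO, high thioflavine S at 110 µM | Replication: Singlicate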
MBD2 DNA inh = inhibitors of human MBD2 binding to methylated oligonucleotide; Q9UBB5; TR-FRET; inhibition, % at 4.4 µM; hit rate 0.31% among 370,000; in the data active = inhibition above about 13%
SUMO1-SIM PPI = SUMO1-SIM interaction modulation. P63165. SUMO1 binding to a labelled peptide, TR-FRET, 1 h. inhibition, % at 20 µM. hit rate 0.33% among 360,000
UHRF1 MBD2 ctr = blocks human UHRF1 binding to methylated DNA. inhibition, % at 4.4 µM. UHRF1 binding to methylated oligo, TR-FRET. hit rate 0.75% among 370,000; in the data active = inhibition above about 21%;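 note: UHRF1 SRA domain binding a hemimethylated CpG hairpin DNA probe; 0% = median of test compound wells and 100% = reference inhibitor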
DNMT1 block = inhibitors of human DNMT1; inhibition (reported as % activation of signal), % at 10 µM; hit rate 0.83% among 360,000; DNMT1 molecular beacon, Hinp1I cleavage, fluorescence; P26358; in the data active = inhibition above about 50%
Target sequence (P26358 504-1616 limits assumed): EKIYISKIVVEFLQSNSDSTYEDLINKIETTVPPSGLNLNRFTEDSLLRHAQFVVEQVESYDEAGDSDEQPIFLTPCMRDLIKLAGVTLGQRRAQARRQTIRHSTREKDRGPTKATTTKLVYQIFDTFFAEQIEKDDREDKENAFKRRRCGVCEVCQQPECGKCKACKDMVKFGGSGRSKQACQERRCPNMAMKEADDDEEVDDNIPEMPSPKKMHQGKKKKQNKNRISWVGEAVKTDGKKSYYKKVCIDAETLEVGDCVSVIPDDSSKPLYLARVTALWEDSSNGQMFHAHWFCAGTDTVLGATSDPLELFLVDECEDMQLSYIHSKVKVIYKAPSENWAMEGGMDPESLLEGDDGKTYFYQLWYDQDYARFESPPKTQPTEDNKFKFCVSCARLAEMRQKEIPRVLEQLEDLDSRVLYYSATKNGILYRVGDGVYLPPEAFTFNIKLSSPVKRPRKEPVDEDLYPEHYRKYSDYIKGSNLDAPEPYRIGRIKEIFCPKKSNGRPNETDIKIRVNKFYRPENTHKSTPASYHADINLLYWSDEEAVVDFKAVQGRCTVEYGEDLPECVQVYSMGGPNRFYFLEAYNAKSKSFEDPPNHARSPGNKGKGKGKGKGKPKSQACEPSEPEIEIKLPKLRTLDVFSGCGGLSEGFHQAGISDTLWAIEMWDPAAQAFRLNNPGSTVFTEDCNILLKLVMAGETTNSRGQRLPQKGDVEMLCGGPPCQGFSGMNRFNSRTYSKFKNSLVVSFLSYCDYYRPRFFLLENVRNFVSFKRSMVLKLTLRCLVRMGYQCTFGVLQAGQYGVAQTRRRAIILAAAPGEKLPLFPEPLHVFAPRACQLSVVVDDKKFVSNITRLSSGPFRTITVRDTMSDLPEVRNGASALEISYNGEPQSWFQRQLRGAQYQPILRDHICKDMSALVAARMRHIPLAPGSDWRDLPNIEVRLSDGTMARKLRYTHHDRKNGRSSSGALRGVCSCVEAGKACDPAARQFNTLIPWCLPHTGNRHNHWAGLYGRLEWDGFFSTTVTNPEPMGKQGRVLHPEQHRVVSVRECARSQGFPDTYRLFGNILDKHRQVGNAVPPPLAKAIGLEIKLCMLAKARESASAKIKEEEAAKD
NS3 hel confirm = confirmation of Hepatitis C virus NS3 helicase inhibitors; NS3 helicase DNA unwinding, Cy5 molecular beacon fluorescence; hit rate 31% among 1,600; shares compounds with HCV NS3 hel inh; inhibition, % at 10.9 µM;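 active = inhibition above the mean of all tested compounds plus 3 SD, cutoff set per campaign, cut at about 36% in these data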
DNA FID counter = displaces DNA intercalator in HCV helicase counter-screen. shares compounds with HCV NS3 hel inh. DNA fluorescent intercalator displacement, fluorescence. inhibition, % at 7.9 µM. hit rate 4% among 1,600;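 note: 0% = vehicle and 100% = reference compound; higher means more displacement of ethidium bromide from the DNA hairpin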
* hit, by the source's call; . = no result shown. Only some compounds are listed: those with a hit (about 2.5% of all), similar ones and a draw of the others. Cut-off read from the data, not from the text of the source, unless noted: active = inhibition above about 37%; inactive = the rest.

SMILES	DSG3 Ab inh	HCV NS3 hel inh	MBD2 DNA inh	SUMO1-SIM PPI	UHRF1 MBD2 ctr	DNMT1 block	NS3 hel confirm	DNA FID counter
O=C(O)c1ccccc1NC(=O)N1C[C@H]2C[C@@H](C1)c1cccc(=O)n1C2	95	42*	8	0	-1	1	-9	8
O=C1NC(=O)C(=Cc2coc3ccccc3c2=O)C(=O)N1	100	-7	0	-4	-7	0	.	.
CC(C)c1ccc(N2C(=O)CC(=O)NC2=O)cc1	126	2	4	3	4	-4	.	.
OC(c1ccc(F)cc1)C(c1ccccc1)N1CCOCC1 (stereo unspecified)	23*	-2	3	-2	0	3	.	.
O=C1NC(=O)C(=Cc2cc3c(cc2[N+](=O)[O-])OCO3)C(=O)N1	.	16	-7	-9	-4	-8	.	.
O=C1NC(=S)NC(=O)C1=Cc1ccc(Br)s1	100	45*	-6	17	-2	57*	56*	8
CC(C)c1ccc(-n2c(O)c(/C=N/NC(=O)c3ccccc3O)c(=O)[nH]c2=S)cc1	87	74*	-2	-9	0	-3	74*	21
Cc1cccc(-n2c(O)c(/C=C/C=Nc3ccccc3)c(=O)[nH]c2=O)c1	.	7	-6	-29	-14	55*	.	.
O=C(c1ccc(Cl)cc1)C1CCCN(Cc2ccc3c(c2)OCCO3)C1 (stereo unspecified)	102	-19	-4	-1	-1	0	.	.
OC1(c2cccnc2)CC2CCC(C1)N2Cc1nnnn1Cc1ccccc1 (stereo unspecified)	109	3	-4	-3	-2	1	.	.
Cc1ccccc1N1C(=O)/C(=C/c2ccco2)C(=O)NC1=S	.	81*	.	.	.	.	83*	21
Cc1ccccc1-n1c(O)c(C=Nc2ccc(N(C)C)cc2)c(=O)[nH]c1=O	102	43*	-4	-19	2	-10	-12	-14
CCC(C)NC(=O)c1c(N)n(Cc2ccc3c(c2)OCO3)c2nc3ccccc3nc12 (stereo unspecified)	97	-4	-5	40*	-8	36	.	.
C=CCN1C(=O)NC(=O)/C(=C/c2ccoc2)C1=O	97	0	3	5	28*	50*	.	.
O=C(O)c1cccc2c1NC(c1cccc([N+](=O)[O-])c1)C1CC(Sc3ccccc3[N+](=O)[O-])C(Cl)C21 (stereo unspecified)	99	29	-4	41*	-3	85*	.	.
COc1ccc(CCn2c(O)c(/C=N/N3CCOCC3)c(=O)[nH]c2=O)cc1OC	111	2	-1	2	42*	1	.	.
O=C(N/N=C/c1c(O)n(C2CCCCC2)c(=S)[nH]c1=O)c1ccccc1O	99	-17	3	-8	-1	-17	.	.
CCCCn1c(NS(=O)(=O)c2ccccc2)c(C(=O)OCC)c2nc3ccccc3nc21	107	37*	7	49*	12	68*	58*	-39
Cc1c(C=O)c2ccccc2n1Cc1ccccc1	105	-4	0	2	0	3	.	.
O=c1[nH]c2ccccc2o1	.	2	0	1	-2	-2	.	.
CN(C)c1ccc(N=Cc2c(O)n(CCC3=CCCCC3)c(=O)[nH]c2=O)cc1	.	40*	.	-1	.	26	-1	-8
C=CCN1C(=O)NC(=O)/C(=C/c2cccn2C)C1=O	95	-2	1	-5	-4	2	.	.
O=P1(NC2CCCC2)COc2ccccc2OC1	106	3	1	-1	1	3	.	.
Cc1ccccc1CS(=O)(=O)Cc1ccc(C(=O)N2CCC3(CC2)OCCO3)o1	96	10	2	1	-2	11	.	.
Cc1cc(/C=C2/C(=O)NC(=O)N(Cc3ccco3)C2=O)c(C)n1-c1ccccc1O	85	49*	-6	-12	9	18	-17	11
SMILES	DSG3 Ab inh	HCV NS3 hel inh	MBD2 DNA inh	SUMO1-SIM PPI	UHRF1 MBD2 ctr	DNMT1 block	NS3 hel confirm	DNA FID counter
O=c1[nH]c(=S)n(Cc2ccc(F)cc2)c(O)c1/C=N/N1CCCCCC1	93	21	1	-2	1	-5	.	.
CCCCN1C(=O)/C(=C\c2ccco2)C(=O)N(CCc2ccccc2)C1=O	101	38*	-1	7	-4	10	69*	15
Cc1ccc(N2C(=O)CC(=O)NC2=O)cc1Cl	113	45*	8	7	-1	-2	-3	33
COCCNC(=O)Cn1cc(C=C2C(=O)NC(=O)NC2=O)c2ccccc21	99	6	-5	0	0	8	.	.
CC(=O)N1c2ccccc2C(c2ccccc2)=NCC1C(=O)NC1CCCCC1 (stereo unspecified)	.	.	0	.	0	.	.	.
CC12CCC(O)CC1CCC1C2CCC2(C)C(C(=O)CO)CCC12 (stereo unspecified)	.	.	-4	9	-3	-4	.	.
CNS(=O)(=O)c1ccc(-c2ccc(C=C3C(=O)NC(=O)NC3=O)o2)cc1	107	45*	0	-9	11	3	-28	6
O=C(O)Cn1cc(/C=C2\C(=O)NC(=O)N(c3ccc(Br)cc3)C2=O)c2ccccc21	92	49*	6	3	1	6	28	-8
O=c1[nH]c(=O)n(C2CCCCCC2)c(O)c1C=NCc1cccnc1	.	-9	-1	5	4	-3	.	.
O=C(COc1ccc2ccc(=O)oc2c1)N1C[C@H]2C[C@@H](C1)c1cccc(=O)n1C2	109	-15	4	3	0	0	.	.
CCN(CC)C(=O)c1ccc2c(c1)C1C=CCC1C(C(=O)O)N2 (stereo unspecified)	92	42*	-2	45*	20	19	86*	-3
O=c1c2ccccc2nc(/C=C/c2ccc([N+](=O)[O-])o2)n1-c1ccc(O)cc1	.	10	2	-1	15	33	.	.
O=C1NC(=O)N(Cc2ccc(F)cc2)C(=O)/C1=C\C=C\c1ccco1	97	41*	-4	11	5	26	32	20
CN(C)CCOC(=O)c1cn(Cc2ccccc2)c2ccccc12	.	-38	1	0	1	-1	.	.
CCOC(=O)c1cc(C)sc1/N=C/C1C(=O)NC(=S)NC1=O	69*	3	5	-7	2	3	.	.
COC(=O)c1ccccc1NC(=O)N1C[C@@H]2C[C@@H](C1)c1cccc(=O)n1C2	102	10	-2	4	-1	1	.	.

High-throughput results (PubChem BioAssay)
